{"source": "paper PMC12707352", "about": "(Angewandte Chemie (International Ed. in English), 2025)", "key": {"[1]": {"conditions": "macrocyclic analog of crizotinib; cited from earlier work"}, "RAW 264.7 cells [2]": {"system": "RAW 264.7 cells", "test": "Lipid peroxidation, flow cytometry with BODIPY 665/676", "format": "cell-based, murine", "conditions": "RSL3 1 µM, 4 h, BODIPY 665/676 flow cytometry", "summary_of_the_method": "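RAW 264.7 cells were treated for 4 h with DMSO, RSL3 (1 µM) or test compound plus RSL3. They were then stained with BODIPY 665/676 for 0.5 h. Mean fluorescence intensity was read by flow cytometry. Mean ± SD, n = 3; one-way ANOVA.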"}, "HeLa cells": {"system": "HeLa cells", "test": "Lipid peroxidation, fluorescence imaging with BODIPY 665/676", "format": "cell-based, human", "conditions": "RSL3 1 µM, 3 h, BODIPY 665/676 imaging", "summary_of_the_method": "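HeLa cells were treated for 3 h with DMSO, test compound (40 µM), RSL3 (1 µM) or both. They were then stained for 0.5 h with Hoechst 33342 (2 µg/ml) and BODIPY 665/676 (5 µM). Cells were imaged by fluorescence, and BODIPY intensity was quantified relative to DMSO-treated cells. Mean ± SD, n = 21; one-way ANOVA.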"}, "[3]": {"system": "RAW 264.7 murine macrophage‐like cells", "test": "EZ-Cytox cell viability assay with RSL3 co-treatment", "format": "cell-based", "conditions": "RSL3 1 µM + DMSO, 24 h, EZ-Cytox (WST), n = 3", "summary_of_the_method": "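RAW 264.7 murine macrophage-like cells were co-treated for 24 h with RSL3 (1 µM) plus test compound. The screen used 10 µM, and dose-response used 0.3–20 µM on a log scale. Viability was read by EZ-Cytox and normalized to DMSO. Mean ± SD, n = 3.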"}, "RAW 264.7 cells [4]": {"system": "RAW 264.7 cells", "conditions": "read-out: EC50 (ferroptosis inhibition); in RAW 264.7 cells; cited from earlier work"}}}
{"molecule": "C[C@H]1Oc2cc(cnc2N)-c2c(nn(C)c2C#N)CN(C)C(=O)c2ccc(F)cc21", "note": "[lorlatinib]", "values": [{"measurement": "Potency increase through macrocyclization", "setting": "[1]", "value": "~80", "unit": "fold"}]}
{"molecule": "COC(=O)c1ccc([C@H]2c3[nH]c4ccccc4c3C[C@H](C(=O)OC)N2C(=O)CCl)cc1", "note": "[RSL3, RAS‐selective lethal 3]", "values": [{"measurement": "Lipid peroxide level (flow cytometry), RSL3 alone", "setting": "RAW 264.7 cells [2]", "value": "markedly increased lipid peroxide levels"}, {"measurement": "Lipid peroxide level (imaging), RSL3 alone", "setting": "HeLa cells", "value": "markedly increased lipid peroxide levels"}, {"measurement": "Cell viability with RSL3 alone", "setting": "[3]", "value": 18, "unit": "%"}]}
{"molecule": "CCOC(=O)c1ccc(NC2CCCCC2)c(N)c1", "note": "[ferrostatin‐1]", "values": [{"measurement": "EC50", "setting": "RAW 264.7 cells [4]", "value": "40 ± 4", "unit": "nM"}]}
